Reference: ChEMBL document CHEMBL3102734, “Inhibition of LOX by flavonoids: a structure-activity relationship study” (Eur J Med Chem, 2014)
The source made the active and inactive calls. The rule behind the calls is not given here.

What was measured:
[1] = biological target: T1, Seed linoleate 13S-lipoxygenase-1 (Glycine max, UniProt P08170); assay: Uncompetitive inhibition of soybean LOX-1 using linoleic acid as substrate preincubated for 5 mins followed by substrate addition by Lineweaver-Burk plot analysis
T1 sequence (P08170 whole entry): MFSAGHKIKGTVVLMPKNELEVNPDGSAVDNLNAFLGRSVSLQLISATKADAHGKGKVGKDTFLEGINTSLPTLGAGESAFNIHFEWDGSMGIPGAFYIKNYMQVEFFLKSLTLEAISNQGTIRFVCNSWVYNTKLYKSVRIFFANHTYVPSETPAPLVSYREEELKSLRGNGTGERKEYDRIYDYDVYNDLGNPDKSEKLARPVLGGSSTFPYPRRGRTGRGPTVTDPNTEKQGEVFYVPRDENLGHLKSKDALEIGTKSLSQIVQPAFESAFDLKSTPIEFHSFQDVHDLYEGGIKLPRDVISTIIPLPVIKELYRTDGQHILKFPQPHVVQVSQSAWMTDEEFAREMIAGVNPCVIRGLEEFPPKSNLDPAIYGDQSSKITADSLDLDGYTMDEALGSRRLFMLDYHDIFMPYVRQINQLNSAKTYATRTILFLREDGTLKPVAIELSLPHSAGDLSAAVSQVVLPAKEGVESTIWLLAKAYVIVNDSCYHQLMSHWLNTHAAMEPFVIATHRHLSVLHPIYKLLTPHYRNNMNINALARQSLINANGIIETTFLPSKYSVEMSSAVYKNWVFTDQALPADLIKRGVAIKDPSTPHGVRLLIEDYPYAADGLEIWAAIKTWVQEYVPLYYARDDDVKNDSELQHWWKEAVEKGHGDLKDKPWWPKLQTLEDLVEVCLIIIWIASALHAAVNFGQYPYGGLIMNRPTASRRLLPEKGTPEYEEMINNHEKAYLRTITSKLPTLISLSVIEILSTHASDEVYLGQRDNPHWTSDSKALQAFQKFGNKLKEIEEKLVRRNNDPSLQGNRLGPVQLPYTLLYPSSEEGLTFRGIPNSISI
Summary of the method: (§1)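 Soybean LOX-1 (supplied lyophilized) kinetic assay. Enzyme pre-incubated with inhibitor 5 min, then linoleic acid added. Readings every 30 s for 10 min; rate taken as the 0–3 min slope. Three inhibitor concentrations tested against three substrate concentrations. Inhibition type assigned by nonlinear Michaelis–Menten fitting and Lineweaver–Burk plots. At least four experiments, each in triplicate.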

[2] = biological target: T2, Polyunsaturated fatty acid 5-lipoxygenase (Homo sapiens, UniProt P09917); assay: Inhibition of 5-LOX-mediated LTB4 production in human neutrophils using arachidonic acid as substrate preincubated for 10 mins followed by substrate addition measured after 8 mins by enzyme immunoassay
T2 sequence (P09917 whole entry): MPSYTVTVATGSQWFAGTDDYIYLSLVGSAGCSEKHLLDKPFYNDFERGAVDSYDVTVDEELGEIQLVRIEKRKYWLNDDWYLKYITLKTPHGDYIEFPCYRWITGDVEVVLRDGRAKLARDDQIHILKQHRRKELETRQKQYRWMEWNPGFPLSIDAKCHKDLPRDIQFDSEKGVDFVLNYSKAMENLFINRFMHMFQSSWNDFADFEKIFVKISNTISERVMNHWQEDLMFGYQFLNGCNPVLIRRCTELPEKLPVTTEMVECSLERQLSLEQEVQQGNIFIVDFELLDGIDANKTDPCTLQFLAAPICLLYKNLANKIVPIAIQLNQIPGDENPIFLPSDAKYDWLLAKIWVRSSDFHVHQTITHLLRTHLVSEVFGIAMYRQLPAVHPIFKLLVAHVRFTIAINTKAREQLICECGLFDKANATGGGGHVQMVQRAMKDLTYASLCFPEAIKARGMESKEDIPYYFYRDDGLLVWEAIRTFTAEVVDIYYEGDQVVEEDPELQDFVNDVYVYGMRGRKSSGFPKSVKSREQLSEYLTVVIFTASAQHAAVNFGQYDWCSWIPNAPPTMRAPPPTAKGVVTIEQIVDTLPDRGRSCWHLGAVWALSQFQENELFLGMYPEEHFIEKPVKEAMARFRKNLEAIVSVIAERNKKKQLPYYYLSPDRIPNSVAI
Summary of the method: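 Isolated human neutrophils held in HBSS on ice; viability checked by trypan blue. Flavonoids (0.15–40 μM) pre-incubated 10 min, then A23187 (5 μM) plus arachidonic acid (10 μg/mL) added for 8 min. Stopped with cold methanol and centrifuged 13,000 g, 1 min, 4 °C. LTB4 measured by EIA and expressed as % inhibition of control. NDGA (1 μM) positive control. At least three experiments.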

[3] = biological target: T3, Seed linoleate 13S-lipoxygenase-1 (Glycine max) (UniProt P08170); assay: Binding affinity to soybean LOX-1 at 1248 uM by STD-[1H] NMR spectroscopic analysis
T3 sequence (whole entry): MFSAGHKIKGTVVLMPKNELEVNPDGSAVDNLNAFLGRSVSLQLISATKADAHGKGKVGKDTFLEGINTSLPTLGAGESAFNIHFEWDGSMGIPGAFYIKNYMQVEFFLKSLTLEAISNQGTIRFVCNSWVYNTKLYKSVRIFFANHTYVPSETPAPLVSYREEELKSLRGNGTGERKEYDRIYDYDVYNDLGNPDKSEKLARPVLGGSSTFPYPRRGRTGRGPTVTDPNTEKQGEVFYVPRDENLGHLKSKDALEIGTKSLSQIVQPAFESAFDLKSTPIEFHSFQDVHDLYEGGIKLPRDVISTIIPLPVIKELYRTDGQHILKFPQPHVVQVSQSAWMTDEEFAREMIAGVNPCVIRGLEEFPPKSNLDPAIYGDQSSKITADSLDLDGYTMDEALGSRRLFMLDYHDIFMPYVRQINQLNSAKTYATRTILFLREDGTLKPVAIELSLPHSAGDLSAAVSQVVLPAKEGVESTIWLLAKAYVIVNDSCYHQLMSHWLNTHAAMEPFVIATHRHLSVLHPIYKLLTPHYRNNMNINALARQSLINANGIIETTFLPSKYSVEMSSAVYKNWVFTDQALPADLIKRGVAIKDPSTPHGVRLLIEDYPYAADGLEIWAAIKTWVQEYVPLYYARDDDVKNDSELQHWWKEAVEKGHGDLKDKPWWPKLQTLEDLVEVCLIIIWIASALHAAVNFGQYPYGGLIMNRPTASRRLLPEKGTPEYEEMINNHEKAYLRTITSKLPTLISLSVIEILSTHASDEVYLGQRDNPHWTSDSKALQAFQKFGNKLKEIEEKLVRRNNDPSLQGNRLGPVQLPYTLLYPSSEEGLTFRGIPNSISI
Summary of the method: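 STD-1H NMR at 37 °C, 600 MHz, cryoprobe. Lyophilized soybean LOX-1 in Tris buffer (20 mM Tris, 7 mM (NH4)2SO4, 3.5 mM MgCl2, 0.3 mM DTT in D2O, pH 9.0). Ligand added from a 16.6 mM DMSO-d6 stock. Final concentrations: LOX 4 μM, ligand 1248 μM, ratio 300:1. On-resonance saturation at 1.0 ppm; off-resonance reference at 20000 Hz.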

[4] = substrate: O=c1cc(-c2ccc(O)c(O)c2)oc2ccccc12; assay: (§2) Activity at soybean LOX-1 using linoleic acid as substrate at 10 uM preincubated for 5 mins followed by substrate addition by Michaelis-Menten plot analysis; details: Glycine max
Summary of the method: as §1, with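 “added. Conversion to the cis,trans-hydroperoxide followed at 234 nm at 30 °C with continuous soft shaking.” for “added.”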

[5] = substrate: O=c1cc(-c2ccccc2)oc2cc(O)cc(O)c12; assay: as §2; details: Glycine max
Summary of the method: as §1, with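 “added. Conversion to the cis,trans-hydroperoxide followed at 234 nm at 30 °C with continuous soft shaking.” for “added.”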

[6] = substrate: O=c1cc(-c2ccc(O)c(O)c2)oc2cc(O)cc(O)c12; assay: as §2; details: Glycine max
Summary of the method: as §1, with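 “added. Conversion to the cis,trans-hydroperoxide followed at 234 nm at 30 °C with continuous soft shaking.” for “added.”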

[7] = substrate: O=c1cc(-c2ccc(O)c(O)c2)oc2cc(O)ccc12; assay: as §2; details: Glycine max
Summary of the method: as §1, with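 “added. Conversion to the cis,trans-hydroperoxide followed at 234 nm at 30 °C with continuous soft shaking.” for “added.”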

[8] = substrate: O=c1cc(-c2ccc(O)cc2)oc2cccc(O)c12; assay: as §2; details: Glycine max
Summary of the method: as §1, with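 “added. Conversion to the cis,trans-hydroperoxide followed at 234 nm at 30 °C with continuous soft shaking.” for “added.”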

[9] = substrate: O=c1cc(-c2ccc(O)c(O)c2)oc2cccc(O)c12; assay: (§3) Activity at soybean LOX-1 using linoleic acid as substrate at 50 uM preincubated for 5 mins followed by substrate addition by Michaelis-Menten plot analysis; details: Glycine max
Summary of the method: as §1, with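 “added. Conversion to the cis,trans-hydroperoxide followed at 234 nm at 30 °C with continuous soft shaking.” for “added.”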

[10] = substrate: O=c1cc(-c2ccc(O)c(O)c2)oc2cc(O)cc(O)c12; assay: as §3; details: Glycine max
Summary of the method: as §1, with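 “added. Conversion to the cis,trans-hydroperoxide followed at 234 nm at 30 °C with continuous soft shaking.” for “added.”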

[11] = substrate: O=c1cc(-c2cccc(O)c2)oc2cc(O)cc(O)c12; assay: as §3; details: Glycine max
Summary of the method: as §1, with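 “added. Conversion to the cis,trans-hydroperoxide followed at 234 nm at 30 °C with continuous soft shaking.” for “added.”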

[12] = substrate: O=c1cc(-c2ccc(O)cc2)oc2cccc(O)c12; assay: as §3; details: Glycine max
Summary of the method: as §1, with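 “added. Conversion to the cis,trans-hydroperoxide followed at 234 nm at 30 °C with continuous soft shaking.” for “added.”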

[13] = substrate: O=c1cc(-c2ccc(O)c(O)c2)oc2ccccc12; assay: (§4) Activity at soybean LOX-1 using linoleic acid as substrate at 25 uM preincubated for 5 mins followed by substrate addition by Michaelis-Menten plot analysis; details: Glycine max
Summary of the method: as §1, with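 “added. Conversion to the cis,trans-hydroperoxide followed at 234 nm at 30 °C with continuous soft shaking.” for “added.”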

[14] = substrate: O=c1cc(-c2ccc(O)cc2)oc2cc(O)cc(O)c12; assay: as §4; details: Glycine max
Summary of the method: as §1, with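 “added. Conversion to the cis,trans-hydroperoxide followed at 234 nm at 30 °C with continuous soft shaking.” for “added.”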

[15] = substrate: O=c1cc(-c2ccccc2)oc2cc(O)cc(O)c12; assay: as §4; details: Glycine max
Summary of the method: as §1, with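 “added. Conversion to the cis,trans-hydroperoxide followed at 234 nm at 30 °C with continuous soft shaking.” for “added.”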

[16] = substrate: O=c1cc(-c2ccc(O)c(O)c2)oc2cccc(O)c12; assay: as §4; details: Glycine max
Summary of the method: as §1, with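 “added. Conversion to the cis,trans-hydroperoxide followed at 234 nm at 30 °C with continuous soft shaking.” for “added.”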

[17] = substrate: O=c1cc(-c2ccc(O)c(O)c2)oc2cc(O)ccc12; assay: as §4; details: Glycine max
Summary of the method: as §1, with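 “added. Conversion to the cis,trans-hydroperoxide followed at 234 nm at 30 °C with continuous soft shaking.” for “added.”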

[18] = substrate: O=c1c(O)c(-c2ccc(O)c(O)c2)oc2cc(O)cc(O)c12; assay: as §4; details: Glycine max
Summary of the method: as §1, with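 “added. Conversion to the cis,trans-hydroperoxide followed at 234 nm at 30 °C with continuous soft shaking.” for “added.”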

[19] = substrate: O=c1cc(-c2ccc(O)cc2)oc2cc(O)cc(O)c12; assay: (§5) Activity at soybean LOX-1 using linoleic acid as substrate at 100 uM preincubated for 5 mins followed by substrate addition by Michaelis-Menten plot analysis; details: Glycine max
Summary of the method: as §1, with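 “added. Conversion to the cis,trans-hydroperoxide followed at 234 nm at 30 °C with continuous soft shaking.” for “added.”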

[20] = substrate: O=c1cc(-c2cccc(O)c2)oc2cc(O)cc(O)c12; assay: as §5; details: Glycine max
Summary of the method: as §1, with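 “added. Conversion to the cis,trans-hydroperoxide followed at 234 nm at 30 °C with continuous soft shaking.” for “added.”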

[21] = substrate: O=c1c(O)c(-c2ccc(O)c(O)c2)oc2cc(O)cc(O)c12; assay: as §5; details: Glycine max
Summary of the method: as §1, with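 “added. Conversion to the cis,trans-hydroperoxide followed at 234 nm at 30 °C with continuous soft shaking.” for “added.”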

O=c1cc(-c2ccc(O)c(O)c2)oc2cc(O)cc(O)c12 [LUTEOLIN]
Ki [1]: 122 µM
IC50 [2]: 1.6 µM
Activity [3]: Active

B1: Seed linoleate 13S-lipoxygenase-1 (Glycine max), P08170 (protein)
chain: MFSAGHKIKGTVVLMPKNELEVNPDGSAVDNLNAFLGRSVSLQLISATKADAHGKGKVGKDTFLEGINTSLPTLGAGESAFNIHFEWDGSMGIPGAFYIKNYMQVEFFLKSLTLEAISNQGTIRFVCNSWVYNTKLYKSVRIFFANHTYVPSETPAPLVSYREEELKSLRGNGTGERKEYDRIYDYDVYNDLGNPDKSEKLARPVLGGSSTFPYPRRGRTGRGPTVTDPNTEKQGEVFYVPRDENLGHLKSKDALEIGTKSLSQIVQPAFESAFDLKSTPIEFHSFQDVHDLYEGGIKLPRDVISTIIPLPVIKELYRTDGQHILKFPQPHVVQVSQSAWMTDEEFAREMIAGVNPCVIRGLEEFPPKSNLDPAIYGDQSSKITADSLDLDGYTMDEALGSRRLFMLDYHDIFMPYVRQINQLNSAKTYATRTILFLREDGTLKPVAIELSLPHSAGDLSAAVSQVVLPAKEGVESTIWLLAKAYVIVNDSCYHQLMSHWLNTHAAMEPFVIATHRHLSVLHPIYKLLTPHYRNNMNINALARQSLINANGIIETTFLPSKYSVEMSSAVYKNWVFTDQALPADLIKRGVAIKDPSTPHGVRLLIEDYPYAADGLEIWAAIKTWVQEYVPLYYARDDDVKNDSELQHWWKEAVEKGHGDLKDKPWWPKLQTLEDLVEVCLIIIWIASALHAAVNFGQYPYGGLIMNRPTASRRLLPEKGTPEYEEMINNHEKAYLRTITSKLPTLISLSVIEILSTHASDEVYLGQRDNPHWTSDSKALQAFQKFGNKLKEIEEKLVRRNNDPSLQGNRLGPVQLPYTLLYPSSEEGLTFRGIPNSISI
Km [4]: 137 µM
Km [5]: 71 µM
Km [6]: 190 µM
Vmax [6]: 0.012 µM
Km [7]: 97.4 µM
Km [8]: 105 µM
Km [9]: 46.4 µM
Km [10]: 148 µM
Vmax [10]: 0.009 µM
Km [11]: 145 µM
Km [12]: 61.3 µM
Km [13]: 191 µM
Km [14]: 191 µM
Km [15]: 55 µM
Km [16]: 104 µM
Km [17]: 190 µM
Km [18]: 129 µM
Vmax [18]: 0.008 µM
Km [19]: 191 µM
Km [20]: 111 µM
Km [21]: 100 µM
Vmax [21]: 0.006 µM
